Tests used:
[1] = tested on: 786-0; experiment: Growth inhibition of human 786-0 cells after 48 hrs by SRB assay; format: functional; conditions: 786-0, 48 h
[2] = tested on: OVCAR-3; experiment: Growth inhibition of human OVCAR3 cells after 48 hrs by SRB assay; format: functional; conditions: OVCAR-3, 48 h
[3] = tested on: IGROV-1; experiment: Growth inhibition of human IGROV1 cells after 48 hrs by SRB assay; format: functional; conditions: IGROV-1, 48 h
[4] = tested on: COLO 205; experiment: Growth inhibition of human COLO205 cells after 48 hrs by SRB assay; format: functional; conditions: COLO 205, 48 h
[5] = tested on: CCRF-CEM; experiment: Growth inhibition of human CCRF-CEM cells after 48 hrs by SRB assay; format: functional
[6] = tested on: SW-620; experiment: Growth inhibition of human SW620 cells after 48 hrs by SRB assay; format: functional; conditions: SW-620, 48 h
[7] = Growth inhibition of human UACC257 cells after 48 hrs by SRB assay; format: functional; conditions: UACC-257, 48 h
[8] = Growth inhibition of human OVCAR4 cells after 48 hrs by SRB assay; format: functional; conditions: OVCAR-4, 48 h
[9] = tested on: KM12; experiment: Growth inhibition of human KM12 cells after 48 hrs by SRB assay; format: functional; conditions: KM12, 48 h
[10] = tested on: NCI-H226; experiment: Growth inhibition of human NCI-H226 cells after 48 hrs by SRB assay; format: functional; conditions: NCI-H226, 48 h
[11] = tested on: Paracentrotus lividus; experiment: Antimitotic activity against sea urchin embryo model assessed as cleavage arrest of fertilized egg compound treated at 8 to 20 mins post-fertilization and 45 to 55 mins prior to first mitotic cycle completion measured 2.5 to 5.5 hrs post-fertilization; format: functional
Summary of the method: (§1)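 Fertilized eggs are exposed 8–20 min after fertilization to 2-fold decreasing concentrations. Stocks are 10 mM in DMSO, then diluted 10-fold in 95% EtOH; final DMSO is at most 0.05% and EtOH at most 1%. Embryos are kept as a monolayer, up to 2000 embryos/mL, in filtered seawater at room temperature. The value is the threshold concentration giving cleavage alteration, embryo death before hatching or full mitotic arrest. Duplicates were run.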

[12] = tested on: Paracentrotus lividus; experiment: Antimitotic activity against sea urchin embryo free-swimming blastula model assessed as embryo spinning compound treated at 8 to 10 hrs post-fertilization measured after 0.25 to 20 hrs; format: functional, Blastula stage
[13] = tested on: NCI-H522; experiment: Growth inhibition of human NCI-H522 cells after 48 hrs by SRB assay; format: functional; conditions: NCI-H522, 48 h
[14] = tested on: MOLT-4; experiment: Growth inhibition of human MOLT4 cells after 48 hrs by SRB assay; format: functional; conditions: MOLT-4, 48 h
[15] = tested on: SK-MEL-2; experiment: Growth inhibition of human SK-MEL-2 cells after 48 hrs by SRB assay; format: functional; conditions: SK-MEL-2, 48 h
[16] = tested on: SK-OV-3; experiment: Growth inhibition of human SKOV3 cells after 48 hrs by SRB assay; format: functional; conditions: SK-OV-3, 48 h
[17] = tested on: A549; experiment: Growth inhibition of human A549 cells after 48 hrs by SRB assay; format: functional; conditions: A549, 48 h
[18] = tested on: HCT-116; experiment: Growth inhibition of human HCT116 cells after 48 hrs by SRB assay; format: functional; conditions: HCT-116, 48 h
[19] = tested on: UACC-62; experiment: Growth inhibition of human UACC62 cells after 48 hrs by SRB assay; format: functional; conditions: UACC-62, 48 h
[20] = tested on: SK-MEL-5; experiment: Growth inhibition of human SK-MEL-5 cells after 48 hrs by SRB assay; format: functional; conditions: SK-MEL-5, 48 h
[21] = tested on: CAKI-1; experiment: Growth inhibition of human CAKI-1 cells after 48 hrs by SRB assay; format: functional; conditions: CAKI-1, 48 h
[22] = tested on: NCI-H460; experiment: Growth inhibition of human NCI-H460 cells after 48 hrs by SRB assay; format: functional; conditions: NCI-H460, 48 h
[23] = Growth inhibition of human OVCAR5 cells after 48 hrs by SRB assay; format: functional; conditions: OVCAR-5, 48 h
[24] = Growth inhibition of human HCC2998 cells after 48 hrs by SRB assay; format: functional; conditions: HCC 2998, 48 h
[25] = tested on: LOX IMVI; experiment: Growth inhibition of human LOXIMVI cells after 48 hrs by SRB assay; format: functional
[26] = tested on: HL-60(TB); experiment: Growth inhibition of human HL-60(TB) cells after 48 hrs by SRB assay; format: functional; conditions: HL-60, 48 h
[27] = tested on: Paracentrotus lividus; experiment: Antimitotic activity against sea urchin embryo model assessed as cleavage alteration of fertilized egg compound treated at 8 to 20 mins post-fertilization and 45 to 55 mins prior to first mitotic cycle completion measured 2.5 to 5.5 hrs post-fertilization; format: functional; summary of the method: as §1
[28] = tested on: A498; experiment: Growth inhibition of human A498 cells after 48 hrs by SRB assay; format: functional; conditions: A498, 48 h
[29] = tested on: ACHN; experiment: Growth inhibition of human ACHN cells after 48 hrs by SRB assay; format: functional
[30] = tested on: HT-29; experiment: Growth inhibition of human HT-29 cells after 48 hrs by SRB assay; format: functional; conditions: HT-29, 48 h
[31] = tested on: U-251; experiment: Growth inhibition of human U251 cells after 48 hrs by SRB assay; format: functional; conditions: U-251, 48 h
[32] = Growth inhibition of human HOP92 cells after 48 hrs by SRB assay; format: functional; conditions: HOP-92, 48 h
[33] = tested on: SR; experiment: Growth inhibition of human SR cells after 48 hrs by SRB assay; format: functional
[34] = tested on: HOP-62; experiment: Growth inhibition of human HOP62 cells after 48 hrs by SRB assay; format: functional; conditions: HOP-62, 48 h
[35] = tested on: RPMI-8226; experiment: Growth inhibition of human RPMI8226 cells after 48 hrs by SRB assay; format: functional; conditions: RPMI-8226, 48 h
[36] = tested on: SF-295; experiment: Growth inhibition of human SF295 cells after 48 hrs by SRB assay; format: functional; conditions: SF-295, 48 h
[37] = Growth inhibition of human RXF393 cells after 48 hrs by SRB assay; format: functional; conditions: RXF 393, 48 h
[38] = tested on: K562; experiment: Growth inhibition of human K562 cells after 48 hrs by SRB assay; format: functional; conditions: K562, 48 h
[39] = tested on: OVCAR-8; experiment: Growth inhibition of human OVCAR8 cells after 48 hrs by SRB assay; format: functional; conditions: OVCAR-8, 48 h
[40] = tested on: SF-268; experiment: Growth inhibition of human SF268 cells after 48 hrs by SRB assay; format: functional; conditions: SF-268, 48 h
[41] = tested on: HCT-15; experiment: Growth inhibition of human HCT15 cells after 48 hrs by SRB assay; format: functional; conditions: HCT-15, 48 h
[42] = tested on: SK-MEL-28; experiment: Growth inhibition of human SK-MEL-28 cells after 48 hrs by SRB assay; format: functional; conditions: SK-MEL-28, 48 h
[43] = Growth inhibition of human SF539 cells after 48 hrs by SRB assay; format: functional; conditions: SF-539, 48 h
[44] = tested on: SNB-75; experiment: Growth inhibition of human SNB75 cells after 48 hrs by SRB assay; format: functional; conditions: SNB-75, 48 h
[45] = Growth inhibition of human EKVX cells after 48 hrs by SRB assay; format: functional
[46] = tested on: SNB-19; experiment: Growth inhibition of human SNB19 cells after 48 hrs by SRB assay; format: functional; conditions: SNB-19, 48 h
[47] = tested on: M14; experiment: Growth inhibition of human M14 cells after 48 hrs by SRB assay; format: functional; conditions: M14, 48 h
[48] = tested on: Malme-3M; experiment: Growth inhibition of human MALME-3M cells after 48 hrs by SRB assay; format: functional
[49] = tested on: TK-10; experiment: Growth inhibition of human TK10 cells after 48 hrs by SRB assay; format: functional; conditions: TK-10, 48 h
[50] = tested on: SN12C; experiment: Growth inhibition of human SN12C cells after 48 hrs by SRB assay; format: functional
[51] = tested on: NCI-H322M; experiment: Growth inhibition of human NCI-H322M cells after 48 hrs by SRB assay; format: functional
[52] = Growth inhibition of human UO31 cells after 48 hrs by SRB assay; format: functional; conditions: UO-31, 48 h
[53] = tested on: NCI-H23; experiment: Growth inhibition of human NCI-H23 cells after 48 hrs by SRB assay; format: functional; conditions: NCI-H23, 48 h
[54] = tested on: B16; experiment: Cytotoxicity against mouse B16 cells by MTT assay; format: functional, cell-based

COc1ccc(/C=C\c2cc(OC)c(OC)c(OC)c2)cc1O [COMBRETASTATIN A4]
GI50 [1]: 100 nM | GI50 [2]: 2 nM | GI50 [3]: 15 nM | GI50 [4]: 100 nM | GI50 [5]: 3 nM | GI50 [6]: 3 nM | GI50 [7]: 3 nM | GI50 [8]: 14 nM | GI50 [9]: 5 nM | GI50 [10]: 4 nM | EC [11]: 0.01 µM | EC [12]: 0.05 µM | GI50 [13]: 2 nM | GI50 [14]: 3 nM | GI50 [15]: 4 nM | GI50 [16]: 59 nM | GI50 [17]: 16 nM | GI50 [18]: 3 nM | GI50 [19]: 6 nM | GI50 [20]: 4 nM | GI50 [21]: 26 nM | GI50 [22]: 3 nM | GI50 [23]: 100 nM | GI50 [24]: 63 nM | GI50 [25]: 3 nM | GI50 [26]: 2 nM | EC [27]: 0.002 µM | GI50 [28]: 6 nM | GI50 [29]: 6 nM | GI50 [30]: 100 nM | GI50 [31]: 4 nM | GI50 [32]: 3 nM | GI50 [33]: 3 nM | GI50 [34]: 3 nM | GI50 [35]: 3 nM | GI50 [36]: 4 nM | GI50 [37]: 2 nM | GI50 [38]: 2 nM | GI50 [39]: 3 nM | GI50 [40]: 6 nM | GI50 [41]: 4 nM | GI50 [42]: 8 nM | GI50 [43]: 3 nM | GI50 [44]: 8 nM | GI50 [45]: 86 nM | GI50 [46]: 4 nM | GI50 [47]: 3 nM | GI50 [48]: 20 nM | GI50 [49]: 100 nM | GI50 [50]: 6 nM | GI50 [51]: 7 nM | GI50 [52]: 19 nM | GI50 [53]: 3 nM

COc1cc(/C=C\c2ccc(N)cc2)cc(OC)c1OC
IC50 [54]: 56000 nM

Source: ChEMBL document CHEMBL3102739, “Synthesis and antiproliferative activity of conformationally restricted 1,2,3-triazole analogues of combretastatins in the sea urchin embryo model and against human cancer cell lines” (Bioorg Med Chem, 2014)
